Compound activity as filed in PubChem BioAssay.
NALP1 yeast inh = inhibitors of NALP1 inflammasome in yeast; inhibition, % at 10 µM; 0.61% of 280,000 active; S. cerevisiae NALP1/ASC/caspase-1 growth, X-gal OD620, 72 h; in the data active = inhibition mostly above about 24%, no sharp cut-off; inactive = mostly below about 32%
PolyA inhibitor = blocks polyadenylation in yeast reporter cells | activity score, % at 12 µM | AID 1875 | S. cerevisiae SKY197-pL101 polyadenylation reporter, beta-gal luminescence; efflux-impaired pdr1/pdr3 knockout yeast; score 100 = 6 SD above DMSO | 0.02% of 300,000 active;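 active = lowest replicate activity score at least 50, where 100 means six control SD above control mean; inconclusive = lowest score under 50 but half or more replicates reach 50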;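 also: yeast exposed to compound for 9 h at 30 °C; higher score means more reporter readthrough which indicates perturbed polyadenylation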
L major viab = inhibitors of Leishmania major promastigote growth | Leishmania major promastigotes, resazurin fluorescence viability | AID 1063 | inhibition, % at 10 µM | 9% of 200,000 active; in the data active = inhibition above about 50%;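 also: promastigotes grown with compound for 44 hours at 28 °C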
NLRP3 yeast inh = inhibitors of NALP3 inflammasome in yeast. Yeast reconstituted NLRP3/ASC/caspase-1, beta-gal luminescence, 24 h. inhibition, % at 10 µM. 0.39% of 330,000 active. AID 2825;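 active = inhibition of 50% or more; inactive = inhibition below 50%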;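 also: plate controls were induced DMSO wells for no effect and uninduced yeast grown without galactose for full effect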
T cruzi inh = T. cruzi replication inhibition. T. cruzi beta-gal in NIH3T3, luminescence, 90 h. inhibition, % (concentration not given with the values). 1.4% of 300,000 active;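 active = mean inhibition across valid replicates above about 55%, limit read from the data; inconclusive = mean below that limit but half or more replicates reach it; inactive = mean below it, under half of replicates reach it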;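 also: signal also drops with host cell toxicity which is not excluded here; 0% = plate median of DMSO wells and 100% = zero luminescence signal; higher percent means less beta-gal luminescence so fewer parasites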
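Assay system: NIH/3T3 host cells with β-galactosidase reporter T. cruzi; input: 5,000 host fibroblasts per well; compound: single 50 nL compound addition per well in DMSO; timing: ≥90 h infection period, 3 h prior cell attachment; measured by: GalScreen β-gal luminescence, detergent lysis, 60 min; evaluation: percent inhibition of parasite-derived β-gal signal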
Calb FLC = C. albicans growth modulation with fluconazole; 0.57% of 300,000 active; AID 1979; C. albicans CaCi-2 + fluconazole, Alamar Blue growth, 48 h; growth inhibition, % (no concentration beside the values);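 active = growth inhibition above about 58% in most replicates, limit read from the data, passing the limit was not always enough; inconclusive = exactly half the replicates above a set limit; inactive = most replicates below a set limit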;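 also: all wells also contain fluconazole at 8 µg/ml as a sub-toxic cotreatment; 0% = median of DMSO wells and 100% = median of geldanamycin control wells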
The depositor's hits bear a star; u = inconclusive; x = not tested or not shown. Shown is part of a subset that was picked to be rich in hits.

SMILES | NALP1 yeast inh | PolyA inhibitor | L major viab | NLRP3 yeast inh | T cruzi inh | Calb FLC
Cc1ccc(S(=O)(=O)NCC(=O)N(CC(=O)NCC2CCCO2)Cc2ccco2)cc1 (stereo unspecified) | 13.4 | -3.9 | -5.3 | -5.4 | -14.3 | 15.0
Oc1ccc2ccccc2c1/C=N/Nc1nnc(-c2ncc[nH]2)c2ccccc12 | 1.7 | -0.2 | 100.4* | 23.5 | 58.3* | 108.3*
Cc1c(Cl)cccc1NC(=O)CCCn1cnc([N+](=O)[O-])n1 | -9.8 | 1.0 | 49.5 | 11.1 | 56.0* | -10.3
COc1cc(OC)cc(-c2cc3nc(C)c(CCC(=O)NC(C)CCc4ccco4)c(C)n3n2)c1 (stereo unspecified) | 24.0 | -2.0 | 100.2* | 8.0 | 64.6* | 7.8
Cc1cccc(OC2CCN(Cc3c(C(=O)N4CCCC4)nc4ccccn34)CC2)c1 | 9.9 | 15.6 | 98.8* | -10.7 | 6.6 | 1.6
O=C1NCCN/C1=C\C(=O)c1ccc(F)cc1 | 25.7 | 18.5 | x | 13.1 | -17.1 | -3.7
O=C(NCc1ccc(OC(F)(F)F)cc1)C1CCC(=O)N(C2CC2)C1 (stereo unspecified) | 18.2 | 10.8 | x | -0.7 | 3.1 | 1.1
Cc1noc(C)c1COc1ccc(C(=O)Nc2ccccc2)cc1 | 4.4 | 13.5 | -3.2 | -7.0 | 1.2 | 20.4
CSc1nc2ccc(Cl)cc2[nH]1 | 25.0 | -19.1 | 0.1 | 24.7 | -6.6 | -4.6
COc1ccc(C)cc1NC(=O)CNC(c1ccccc1)c1ccccc1 | 9.7 | -10.2 | x | 15.3 | 13.0 | 14.8
Cc1cc(C2=NNC(=NC3CC3)SC2)c(C)n1-c1c(C)n(C)n(-c2ccccc2)c1=O | 11.8 | -8.3 | -6.6 | -2.0 | -13.2 | -24.1
Cc1ccccc1OCCNC(=S)Nc1ccccc1 | 3.9 | 3.2 | 7.8 | 16.3 | -0.4 | 4.6
Cc1ccc(SCC(=O)Nc2cccc(NC(=O)c3ccco3)c2)cc1 | -6.8 | -15.2 | 77.2* | -2.1 | -3.8 | 2.3
COc1cc(C(=O)N2CCN(C/C=C/c3ccccc3)CC2)cc(OC)c1OC | -44.3 | -5.9 | 2.8 | 6.9 | 1.6 | 1.0
O=C(O)c1ccc(S(=O)(=O)NC2CCCCCC2)cc1 | 4.3 | 20.6 | x | 2.0 | -3.3 | 35.8
CCOc1ccc(NC(=O)CCC(=O)N/N=C/c2ccc3c(c2)OCO3)cc1 | -42.3 | 3.7 | 2.0 | 23.7 | 4.3 | 110.7*
CC(C)CC(=O)Nc1nnc(SCC(=O)NCC2CCCO2)s1 (stereo unspecified) | 18.6 | -12.7 | x | 16.8 | 3.5 | -6.6
O=C(NNS(=O)(=O)c1ccccc1Cl)C1COc2ccccc2O1 (stereo unspecified) | x | x | x | 6.5 | x | x
CCOC(=O)c1nc(NCc2ccccc2C)c2ccccc2n1 | 11.0 | -3.4 | 65.0* | -11.2 | 12.9 | 0.6
CCc1c(O)cc2n(c1=O)-c1ccc(Cl)cc1C2(C)C | 6.0 | 16.8 | 71.1* | 5.9 | 6.7 | -5.0
CCCC[C@@H]1C=C(C(=O)O)[C@H](c2ccc(Cl)cc2)N1S(=O)(=O)c1ccc(C)cc1 | x | x | x | 0.3 | x | x
CCN(CC(=O)Nc1ccc(NC(C)=O)cc1)C(=O)c1cc(C)on1 | x | 10.6 | x | 6.6 | 1.3 | -6.6
CC(C)c1ccc(OCCCN2CCCC2)cc1 | 22.7 | -5.7 | x | 32.7 | 14.0 | -2.5
O=C(Nc1ccc(Cl)c([N+](=O)[O-])c1)C(NCCCO)c1ccccc1 (stereo unspecified) | 39.3 | 21.5 | -2.5 | -0.8 | 1.7 | 5.8
COc1cccc(Nc2nnc(SCC(=O)Nc3sccc3C(N)=O)s2)c1 | 6.9 | 4.0 | 65.0* | 6.8 | 8.0 | -12.2
SMILES | NALP1 yeast inh | PolyA inhibitor | L major viab | NLRP3 yeast inh | T cruzi inh | Calb FLC
O=C(c1ccccc1)C(CCC(CN1CCOCC1)C(=O)c1ccccc1)CN1CCOCC1 (stereo unspecified) | -2.6 | 18.6 | 100.5* | 41.0 | -2.7 | 9.7
Cc1ccc(N(CC(=O)NCc2ccco2)C(=O)CCC(=O)Nc2nccs2)cc1 | x | 1.6 | x | -6.1 | -3.5 | 7.1
COc1ccc(C2CC(c3cccc(Cl)c3)n3nc(N)nc3N2)cc1 (stereo unspecified) | 35.0 | 16.1 | 62.5* | 19.9 | 4.3 | 3.4
C/C(=N\NC(=O)c1cc(-c2ccncc2)nc2ccccc12)c1ccc(OC(F)F)cc1 | 0.0 | 1.0 | 89.0* | -9.6 | 38.9 | 6.6
Fc1cccc(Cl)c1Cc1noc(/C=C/c2ccccc2)n1 | 27.9* | -1.1 | -4.5 | 19.7 | 3.0 | 7.1
O=C(COC(=O)CCCSc1nc2ccccc2[nH]1)Nc1ccc(Cl)cc1 | 22.3 | -0.5 | 3.2 | 7.1 | -7.0 | -7.9
O=C1CC(c2cccc([N+](=O)[O-])c2)c2c(ccc3ccccc23)N1 (stereo unspecified) | 5.9 | -14.3 | 99.5* | 1.3 | 13.4 | 11.2
CNC(=O)NC(=O)C(C)OC(=O)CCCSc1nc2ccccc2s1 (stereo unspecified) | 25.2 | 10.6 | 65.1* | 19.0 | -9.6 | 23.6
CC(=O)c1cn(CCOc2ccc(F)cc2)c2ccccc12 | -12.1 | -18.0 | x | 14.4 | 2.4 | -15.3
CC1CN(CC(O)COc2ccccc2C(C)(C)C)CC(C)O1 (stereo unspecified) | -5.5 | -21.7 | 92.3* | 11.9 | -8.0 | x
COc1ccc(S(=O)(=O)N2CCOC23CCN(C(=O)c2c(F)cccc2Cl)CC3)cc1 | -4.5 | -11.8 | x | 26.6 | 1.7 | 19.4
COc1ccc(NC(=O)C(Cl)=C(Cl)Cl)cn1 | -20.2 | 6.3 | 5.4 | 4.1 | -7.8 | 57.0
CCOC(=O)Cn1c(=O)oc2cc(S(=O)(=O)N3CCCc4ccccc43)ccc21 | -0.3 | 0.7 | 81.2* | -1.4 | 9.1 | -0.7
Cc1cccc(OCCn2cnc(Cl)c2Cl)c1 | 2.2 | 7.0 | x | 21.7 | 3.1 | -8.9
Cc1c(C(=O)OCC(C)C)[nH]c2c1C(=O)CC(c1cccs1)C2 (stereo unspecified) | 3.1 | 12.4 | -0.9 | 23.4 | 54.7* | 10.8
O=c1oc2ccc3ccccc3c2cc1-c1nc2ccccc2o1 | x | -38.3 | 99.7* | 0.0 | -2.8 | -8.8
O=C1C2C(c3ccccc3)C=CC(c3ccccc3)C2C(=O)N1CCO (stereo unspecified) | -4.2 | -8.8 | -3.1 | 1.8 | -2.4 | 1.9
COc1cc(NC(=O)CNc2ccc(Cl)c(S(=O)(=O)N3CCOCC3)c2)cc(OC)c1 | x | x | x | 5.1 | x | x
C=CCNC(=S)Nc1sc2c(c1C#N)CCCC2 | 2.2 | -4.3 | 57.9* | 9.1 | -7.8 | 41.3
COc1ccc(CNC(=O)Cn2nc(C(F)(F)F)c(Br)c2C)cc1 | 15.1 | -26.6 | x | 11.5 | 11.4 | 12.0
S=c1[nH]nc(-c2ccc3ccccc3n2)n1-c1ccc2ncccc2c1 | 14.4 | -2.7 | 87.6* | 2.9 | 0.2 | 2.1
O=C(CSc1ncc(-c2ccc(F)cc2)n1Cc1ccco1)Nc1ccc2c(c1)OCO2 | 25.5 | -16.7 | 59.8* | -13.9 | 5.4 | -1.3
O=S(=O)(c1ccccc1)N1CCN(Cc2ccccc2C(F)(F)F)CC1 | -2.9 | x | 92.0* | 22.9 | x | x
